Source: ChEMBL document CHEMBL3421533, “The Discovery of Orally Bioavailable Tyrosine Threonine Kinase (TTK) Inhibitors: 3-(4-(heterocyclyl)phenyl)-1H-indazole-5-carboxamides as Anticancer Agents” (J Med Chem, 2015)

Tests used:
[1] = molecular target: T1, Dual specificity protein kinase TTK (Homo sapiens, UniProt P33981); assay: Inhibition of amino terminal GST-fused full length human TTK using His6-SUMO-TTK-N as substrate preincubated for 15 mins prior to ATP addition by indirect ELISA detection system
T1 sequence (P33981 whole entry): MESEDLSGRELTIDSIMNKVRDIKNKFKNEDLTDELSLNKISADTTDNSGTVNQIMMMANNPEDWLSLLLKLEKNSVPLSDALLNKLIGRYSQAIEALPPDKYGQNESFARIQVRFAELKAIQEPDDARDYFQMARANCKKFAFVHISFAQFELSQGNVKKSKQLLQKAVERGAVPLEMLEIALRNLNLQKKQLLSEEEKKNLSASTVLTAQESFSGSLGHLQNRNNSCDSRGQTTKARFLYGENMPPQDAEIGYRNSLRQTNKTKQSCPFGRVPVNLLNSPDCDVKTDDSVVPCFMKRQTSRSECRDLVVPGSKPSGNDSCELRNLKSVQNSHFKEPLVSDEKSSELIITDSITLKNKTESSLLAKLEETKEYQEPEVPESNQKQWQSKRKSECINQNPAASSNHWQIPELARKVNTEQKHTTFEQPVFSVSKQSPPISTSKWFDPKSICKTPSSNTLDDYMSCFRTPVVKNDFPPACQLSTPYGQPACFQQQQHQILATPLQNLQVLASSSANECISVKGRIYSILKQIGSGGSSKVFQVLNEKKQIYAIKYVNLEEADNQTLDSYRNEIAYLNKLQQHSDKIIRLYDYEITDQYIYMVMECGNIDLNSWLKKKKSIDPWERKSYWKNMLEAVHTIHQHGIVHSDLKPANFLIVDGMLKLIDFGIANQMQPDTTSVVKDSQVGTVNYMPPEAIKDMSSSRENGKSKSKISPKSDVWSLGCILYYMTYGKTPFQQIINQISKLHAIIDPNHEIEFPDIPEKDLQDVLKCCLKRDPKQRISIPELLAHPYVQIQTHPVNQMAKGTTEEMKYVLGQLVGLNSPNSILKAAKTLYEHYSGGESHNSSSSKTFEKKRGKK

[2] = Cytotoxicity against human OVCAR3 cells after 5 days by sulforhodamine B assay; type: functional, OVCAR-3
[3] = molecular target: T2, Aurora kinase A (Homo sapiens, UniProt O14965); assay: Inhibition of recombinant AURKA (unknown origin) preincubated for 15 mins prior to ATP addition by FRET-based homogenous assay
T2 sequence (O14965 whole entry): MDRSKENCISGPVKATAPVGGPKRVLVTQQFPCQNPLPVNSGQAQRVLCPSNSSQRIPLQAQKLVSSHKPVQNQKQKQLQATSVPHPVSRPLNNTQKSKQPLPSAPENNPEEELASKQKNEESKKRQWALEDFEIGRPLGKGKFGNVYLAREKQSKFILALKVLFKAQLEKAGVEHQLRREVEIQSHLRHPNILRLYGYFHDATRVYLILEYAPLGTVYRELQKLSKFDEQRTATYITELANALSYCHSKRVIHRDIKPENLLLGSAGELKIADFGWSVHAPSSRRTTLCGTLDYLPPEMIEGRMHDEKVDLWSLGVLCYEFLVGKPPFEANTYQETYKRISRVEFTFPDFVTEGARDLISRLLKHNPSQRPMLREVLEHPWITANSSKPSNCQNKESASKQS

[4] = Half life in mouse liver microsomes at 1 uM by LC-MS analysis; type: ADME; conditions: liver microsomes
[5] = Half life in Sprague-Dawley rat at 1 mg/kg, iv by LC-MS/MS analysis; type: ADME, organism-based; parameters: dose 1 mg/kg, route intravenous; conditions: in vivo
[6] = AUCinfinity in Sprague-Dawley rat at 5 mg/kg, po by LC-MS/MS analysis; type: ADME, organism-based; parameters: time infinity, dose 5 mg/kg, route oral; conditions: plasma
[7] = Oral bioavailability in dog; type: ADME, organism-based, Canis lupus familiaris; conditions: in vivo
[8] = Toxicity in po dosed athymic CD1 nude mouse assessed as body weight loss in excess 20% and deemed moribund administered as qd for 21 days measured 3 times per week during compound dosing; type: organism-based; conditions: in vivo
[9] = Antitumor activity against human HCT116 cells xenografted in athymic CD1 nude mouse assessed as tumor growth inhibition at 23 mg/kg, po qd administered for 21 days measured 3 times per week during compound dosing relative to vehicle-treated control; type: functional; conditions: HCT-116, 504 h, read-out: TGI
Summary of the method: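 HCT116 cells (5 million) were injected subcutaneously into the right flank of 6–8 week old female athymic CD-1 nude mice. At a mean tumor volume of 80–120 mm³, mice were randomized (n = 8). Dosing was oral, daily for 21 days, in 10% NMP/40% PEG400/50% DI water, at the MTD and ~2/3 MTD. Tumors were measured three times weekly, volume x²y/2, and TGI was taken against vehicle.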

[10] = molecular target: Proto-oncogene tyrosine-protein kinase receptor Ret (Homo sapiens, UniProt P07949, V804M); assay: Inhibition of human Ret V804M mutant by millipore radiometric assay
Summary of the method: (§1)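 Radiometric profiling against a 278-kinase panel was done with ATP at Km. Half-maximal inhibitory concentrations were then determined for the kinases most inhibited.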

[11] = molecular target: Maternal embryonic leucine zipper kinase (Homo sapiens, UniProt Q14680); assay: Inhibition of human MELK by millipore radiometric assay; summary of the method: as §1
[12] = molecular target: T1, Dual specificity protein kinase TTK; assay: Inhibition of TTK (unknown origin) transfected in human HCT116 cells after 4 hrs by near infrared imager analysis; type: cell-based, HCT-116
Summary of the method: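 HCT116 cells transfected with wild-type TTK were arrested with nocodazole (200 ng/mL, 17 h). They were pretreated with MG132 (15 μM, 30 min), then exposed to compound or DMSO for 4 h. Blots were probed for phospho-TTK (Thr12/Ser15), phospho-Aurora A (Thr288)/B (Thr232), TTK and GAPDH. Bands were quantified by near-infrared imaging, and EC50 was fitted.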

[13] = molecular target: T1, Dual specificity protein kinase TTK; assay: Competitive inhibition of amino terminal GST-fused full length human TTK using His6-SUMO-TTK-N as substrate by Lineweaver-Burk plot analysis in presence of ATP; conditions: read-out: Ki(app)
[14] = tested on: MDA-MB-231; assay: Cytotoxicity against human MDA-MB-231 cells after 5 days by sulforhodamine B assay; type: functional; conditions: MDA-MB-231, 120 h
Summary of the method: (§2)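 Cancer lines were seeded at 800–6000 cells per well according to growth rate, 24 h before compound overlay. After culture, cells were fixed in situ and stained with sulforhodamine B. GI50 values were derived by curve fitting.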

[15] = Cytotoxicity against human SKOV3 cells after 5 days by sulforhodamine B assay; type: functional; conditions: SK-OV-3, 120 h; summary of the method: as §2
[16] = tested on: HT-29; assay: Cytotoxicity against human HT-29 cells after 5 days by sulforhodamine B assay; type: functional; conditions: HT-29, 120 h; summary of the method: as §2
[17] = tested on: SK-MEL-28; assay: Cytotoxicity against human SK-MEL-28 cells after 5 days by sulforhodamine B assay; type: functional; conditions: SK-MEL-28, 120 h; summary of the method: as §2
[18] = tested on: HCT-116; assay: Induction of chromosome segregation defect in human HCT116 cells assessed as anaphase and telophase cells with lagging chromosomes at 100 nM incubated for 6 hrs post double thymidine block by DAPI staining-based immunofluorescence microscopic analysis (reference value: 19 +/- 2%); type: functional
[19] = Half life in human liver microsomes at 1 uM by LC-MS analysis; type: ADME
[20] = Plasma protein binding in rat; type: ADME, cell-free; conditions: read-out: PPB (converted)
[21] = Plasma protein binding in dog; type: ADME, cell-free, Canis lupus familiaris; conditions: read-out: PPB (converted)
[22] = Plasma protein binding in human; type: ADME, cell-free; conditions: read-out: PPB (converted)

Proto-oncogene tyrosine-protein kinase receptor Ret, sequence (P07949 29-1114 V804M limits assumed): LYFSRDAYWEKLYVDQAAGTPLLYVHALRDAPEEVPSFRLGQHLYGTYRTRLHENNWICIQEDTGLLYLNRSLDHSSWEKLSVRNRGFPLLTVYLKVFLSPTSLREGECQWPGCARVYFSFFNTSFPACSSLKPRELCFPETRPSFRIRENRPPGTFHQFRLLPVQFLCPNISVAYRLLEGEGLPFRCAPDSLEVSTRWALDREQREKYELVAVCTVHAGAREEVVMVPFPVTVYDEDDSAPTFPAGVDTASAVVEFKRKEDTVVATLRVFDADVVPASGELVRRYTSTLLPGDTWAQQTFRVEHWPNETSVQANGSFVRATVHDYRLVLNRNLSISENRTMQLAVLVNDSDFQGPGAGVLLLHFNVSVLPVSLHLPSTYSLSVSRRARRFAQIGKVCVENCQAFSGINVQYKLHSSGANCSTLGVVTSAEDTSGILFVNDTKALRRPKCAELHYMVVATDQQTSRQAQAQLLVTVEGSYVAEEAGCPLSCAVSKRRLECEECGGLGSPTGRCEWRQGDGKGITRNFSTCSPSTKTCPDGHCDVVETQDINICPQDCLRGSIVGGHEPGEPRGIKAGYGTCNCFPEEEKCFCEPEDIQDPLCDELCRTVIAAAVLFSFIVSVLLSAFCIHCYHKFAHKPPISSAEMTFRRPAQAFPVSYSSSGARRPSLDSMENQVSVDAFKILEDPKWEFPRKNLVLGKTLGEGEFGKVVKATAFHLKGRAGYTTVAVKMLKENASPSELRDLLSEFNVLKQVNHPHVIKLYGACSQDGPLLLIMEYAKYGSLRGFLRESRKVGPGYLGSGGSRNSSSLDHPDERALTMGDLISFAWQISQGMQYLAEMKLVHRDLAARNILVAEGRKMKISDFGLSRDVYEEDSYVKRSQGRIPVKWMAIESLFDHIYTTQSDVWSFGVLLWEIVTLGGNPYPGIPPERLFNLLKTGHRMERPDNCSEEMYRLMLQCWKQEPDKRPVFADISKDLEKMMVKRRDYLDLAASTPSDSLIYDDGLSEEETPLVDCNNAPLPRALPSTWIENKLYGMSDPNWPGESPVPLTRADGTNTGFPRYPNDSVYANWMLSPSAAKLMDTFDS
Maternal embryonic leucine zipper kinase, sequence (Q14680 whole entry): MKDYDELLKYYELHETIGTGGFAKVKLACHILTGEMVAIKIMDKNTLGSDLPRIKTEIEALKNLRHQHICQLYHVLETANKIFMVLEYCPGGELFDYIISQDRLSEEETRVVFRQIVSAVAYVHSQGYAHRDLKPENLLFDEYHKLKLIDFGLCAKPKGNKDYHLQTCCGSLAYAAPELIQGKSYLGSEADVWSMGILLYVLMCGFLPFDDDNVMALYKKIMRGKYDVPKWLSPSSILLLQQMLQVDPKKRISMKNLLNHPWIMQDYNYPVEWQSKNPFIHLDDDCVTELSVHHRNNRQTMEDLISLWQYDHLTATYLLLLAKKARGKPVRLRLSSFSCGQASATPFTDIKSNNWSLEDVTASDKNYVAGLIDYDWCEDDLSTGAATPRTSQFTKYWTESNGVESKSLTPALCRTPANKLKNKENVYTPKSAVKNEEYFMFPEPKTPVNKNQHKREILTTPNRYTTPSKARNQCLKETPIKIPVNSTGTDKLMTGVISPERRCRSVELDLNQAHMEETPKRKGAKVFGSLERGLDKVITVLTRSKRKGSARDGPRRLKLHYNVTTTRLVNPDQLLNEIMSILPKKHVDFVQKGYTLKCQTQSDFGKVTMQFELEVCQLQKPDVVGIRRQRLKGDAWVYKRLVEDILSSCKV

O=C(N[C@@H](c1ccccn1)C1CC1)c1ccc2[nH]nc(-c3ccc(N4[C@H]5CC[C@H]4CC(O)C5)cc3)c2c1 (stereo in doubt; 75)
IC50 [1]: 3.1 nM
GI50 [2]: 80 nM
IC50 [3]: 1300 nM
half-life at 1 µM [4]: > 60 min
half-life [5]: 46.8 min
AUC(0-inf) [6]: 550 ng·h/mL
bioavailability [7]: 43%
MTD at 504 h [8]: 35 mg/kg
inhibition in vivo at 23 mg/kg [9]: 55%
IC50 [10]: 280 nM
IC50 [11]: 160 nM
EC50 [12]: 14 nM
Ki [13]: 0.7 nM
GI50 [14]: 70 nM
GI50 [15]: 17 nM
GI50 [16]: 18 nM
GI50 [17]: 210 nM
Activity [18]: 61%
half-life at 1 µM [19]: > 60 min
fraction unbound [20]: 0.069
fraction unbound [21]: 0.114
fraction unbound [22]: 0.022
